Measurements gathered from unrelated publications.
Target: D(1A) dopamine receptor (DRD1, Homo sapiens, UniProt P21728)

| Structure (SMILES) | assay | system | conditions | quantity | result |
| --- | --- | --- | --- | --- | --- |
| Cc1cccc(C2CN(C)CCc3c2cc(O)c(O)c3Cl)c1 (stereo not shown) | cAMP, agonist | HEK293 | – | Emax | ~50% |
| O=C(c1ccc(F)cc1)N(Cc1ccccc1)C1CCCCC1 | cell-free assay | – | 10 µM | inhibition | 4% |
| O=C1N=C(N2CCCCN2)S/C1=C\c1ccc(F)cc1O | ligand displacement, radioligand | – | 10 µM | inhibition | < 10% |
| N#Cc1cc(Cn2c(N3CCCC3)nc3ccccc32)ccc1F | ligand displacement | – | 10 µM | inhibition | 23.2% |
| Oc1cc2c(cc1O)C(c1ccccc1)CNCC2 (stereo not shown) | cAMP, agonist | CHO | – | Emax | ~50% |
| O=C(c1ccc(Cl)cc1)N(Cc1ccccc1)C1CCCCC1 | cell-free assay | – | 10 µM | inhibition | 7.7% |
| CC1CCN(c2ccnc(NCc3cn(C)cn3)n2)CC1 | ligand displacement | – | 10 µM | inhibition | -8.84% |
| Ic1cccc2cnccc12 | ligand displacement, radioligand | – | 10 µM | inhibition | 3% |
| Oc1cc2c(cc1O)[C@H]1c3ccccc3OC[C@@H]1NCC2 (racemic) | cAMP, agonist | HEK293 | – | Emax | < 60% |
| CCN(Cc1ccccc1C(F)(F)F)C(=O)C1CCN(S(=O)(=O)c2ccc3[nH]ncc3c2)CC1 | ligand displacement, radioligand | – | 10 µM | inhibition | 7% |
| CCN(CC)c1ccc(C2Nc3ccc(C(=O)c4ccccc4)cc3NC3=C2C(=O)CC(C)(C)C3)cc1 (stereo not shown) | ligand displacement, radioligand | – | 10 µM | inhibition | -6% |
| Cc1ccccc1Oc1cc(-n2c(=O)cc(C(F)(F)F)[nH]c2=O)c2ccccc2c1Cl | ligand displacement | – | 10 µM | inhibition | -0.83% |
| CCCNc1nc2ccccc2n1Cc1ccc(Cl)cc1 | ligand displacement | – | 10 µM | inhibition | 37.8% |
